Columns and labels:
[1] = Selectivity index, ratio of CC50 for cytotoxicity against human MT4 cells assessed as reduction in cell viability to EC50 for antiviral activity against wild type HIV-1 IIIB infected in human MT4 cells; type: toxicity, cell-based; conditions: read-out: Ratio CC50/EC50
Procedure, shortened: (§1)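 MT-4 cells infected with wild-type HIV-1 IIIB, or with RES056 (K103N + Y181C double RT mutant) for the SI ratio line. Antiviral activity and cytotoxicity were both read by the tetrazolium (MTT) colorimetric method. […] SI was calculated as CC50/EC50.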

[2] = Selectivity index, ratio of CC50 for cytotoxicity against human MT4 cells assessed as reduction in cell viability to EC50 for antiviral activity against HIV-1 RES056 infected in human MT4 cells; type: toxicity, cell-based; conditions: read-out: Ratio CC50/EC50; procedure, shortened: as §1
[3] = tested on: Human immunodeficiency virus 1; assay: Antiviral activity against wild type HIV-1 IIIB infected in human MT4 cells assessed as reduction in virus-induced cytopathicity by MTT assay; type: functional, organism-based; conditions: Human immunodeficiency virus 1, IIIB; procedure, shortened: as §1
[4] = Selectivity index, ratio of CC50 for cytotoxicity against African green monkey Vero E6 cells assessed as reduction in cell viability to EC50 for antiviral activity against SARS-CoV-2 infected in African green monkey Vero E6 cells assessed as inhibition of virus growth; type: toxicity, cell-based, Vero C1008; conditions: read-out: Ratio CC50/EC50
[5] = tested on: SARS-CoV-2; assay: Antiviral activity against SARS-CoV-2 infected in African green monkey Vero E6 cells assessed as inhibition of virus growth; type: functional, organism-based; conditions: Severe acute respiratory syndrome coronavirus 2, Vero C1008
[6] = tested on: Influenza A virus; assay: Antiviral activity against influenza A H1N1 infected in MDCK cells assessed as reduction in viral replication by plaque reduction assay; type: functional, organism-based
[7] = Selectivity index, ratio of CC50 for cytotoxicity against dog MDCK cells assessed as reduction in cell viability by MTT assay to EC50 for antiviral activity against influenza A H1N1 infected in MDCK cells assessed as reduction in viral replication by plaque reduction assay; type: toxicity, cell-based; conditions: read-out: Ratio CC50/EC50
[8] = Cytotoxicity against dog MDCK cells assessed as reduction in cell viability by MTT assay; type: toxicity, cell-based, Canis lupus familiaris
[9] = tested on: Influenza A virus; assay: Antiviral activity against Influenza A virus H9N2 infected in MDCK cells assessed as inhibition of viral replication; type: functional, organism-based
[10] = target: Hepatitis C virus NS5B RNA-dependent RNA polymerase (Hepatitis C virus, UniProt Q8JXU8); assay: Inhibition of Hepatitis C virus NS5B polymerase; set-up: species or system Hepacivirus hominis
Hepatitis C virus NS5B RNA-dependent RNA polymerase, sequence (Q8JXU8 whole entry): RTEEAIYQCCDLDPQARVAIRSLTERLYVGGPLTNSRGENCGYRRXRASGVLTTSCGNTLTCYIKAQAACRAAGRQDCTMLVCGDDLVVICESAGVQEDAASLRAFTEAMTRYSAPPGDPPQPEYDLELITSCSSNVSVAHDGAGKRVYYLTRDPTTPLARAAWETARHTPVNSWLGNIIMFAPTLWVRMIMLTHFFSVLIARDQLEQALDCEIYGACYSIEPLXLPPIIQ

[11] = tested on: Hepatitis C virus; assay: Antiviral activity against HCV assessed as reduction in viral growth; type: functional, organism-based, Hepacivirus hominis
[12] = tested on: Human immunodeficiency virus 1; assay: Antiviral activity against wild type HIV-1 infected in human HeLa cells assessed as reduction in viral growth; type: functional, organism-based; conditions: Human immunodeficiency virus 1, HeLa
[13] = tested on: Human immunodeficiency virus 1; assay: Antiviral activity against HIV-1 harboring K103 N/Y181C double mutant infected in human HeLa cells assessed as reduction in viral growth; type: functional, organism-based; conditions: Human immunodeficiency virus 1, HeLa
[14] = target: Hepatitis C virus NS5B RNA-dependent RNA polymerase (Hepatitis C virus) (UniProt Q8JXU8); assay: Inhibition of Hepatitis C virus NS5B polymerase at 100 uM relative to control; conditions: Hepacivirus hominis
Hepatitis C virus NS5B RNA-dependent RNA polymerase (Hepatitis C virus), sequence (Q8JXU8 as listed by the source): as the sequence (Q8JXU8 whole entry) above

[15] = Cytotoxicity against dog MDCK cells assessed as reduction in cell viability; type: toxicity, cell-based, Canis lupus familiaris
[16] = tested on: Human immunodeficiency virus 1; assay: Antiviral activity against HIV-1 harboring reverse transcriptase K103N mutant infected in human MT4 cells assessed as reduction in virus-induced cytopathic effect; type: functional, organism-based; conditions: Human immunodeficiency virus 1, MT4
[17] = tested on: Human immunodeficiency virus 1; assay: Antiviral activity against HIV-1 harboring reverse transcriptase F227L/V106A double mutant infected in human MT4 cells assessed as reduction in virus-induced cytopathic effect; type: functional, organism-based; conditions: Human immunodeficiency virus 1, MT4
[18] = tested on: Human immunodeficiency virus 1; assay: Antiviral activity against HIV-1 harboring reverse transcriptase E138K mutant infected in human MT4 cells assessed as reduction in virus-induced cytopathic effect; type: functional, organism-based; conditions: Human immunodeficiency virus 1, MT4
[19] = tested on: Human immunodeficiency virus 1; assay: Antiviral activity against HIV-1 harboring reverse transcriptase Y181C mutant infected in human MT4 cells assessed as reduction in virus-induced cytopathic effect; type: functional, organism-based; conditions: Human immunodeficiency virus 1, MT4
[20] = tested on: Human immunodeficiency virus 1; assay: Antiviral activity against HIV-1 harboring reverse transcriptase Y188L mutant infected in human MT4 cells assessed as reduction in virus-induced cytopathic effect; type: functional, organism-based; conditions: Human immunodeficiency virus 1, MT4
[21] = tested on: Huh-7; assay: Anticancer activity against human Huh-7 cells measured after 72 hrs; type: functional, cell-based; conditions: Huh-7, 72 h
[22] = Cytotoxicity against human MT4 cells assessed as reduction in cell viability; type: toxicity, cell-based; procedure, shortened: as §1
[23] = Selectivity index, ratio of CC50 for cytotoxicty against human Huh-7 cells to EC50 for antiviral activity against HCV infected in human Huh-7 cells assessed as reduction in viral infection; type: toxicity, cell-based; conditions: read-out: Ratio CC50/EC50
[24] = tested on: Human orthopneumovirus; assay: Antiviral activity against RSV A infected in human HEp-2 cells assessed as inhibition of virus-induced cytopathogenic effect; type: functional, organism-based; conditions: human respiratory syncytial virus
[25] = Antiviral activity against RSV B infected in human HEp-2 cells assessed as inhibition of virus-induced cytopathogenic effect; type: functional, cell-based; conditions: human respiratory syncytial virus
[26] = target: CYP2D6 (Homo sapiens, UniProt P10635); assay: Inhibition of CYP2D6 (unknown origin); type: ADME
CYP2D6, sequence (P10635 whole entry): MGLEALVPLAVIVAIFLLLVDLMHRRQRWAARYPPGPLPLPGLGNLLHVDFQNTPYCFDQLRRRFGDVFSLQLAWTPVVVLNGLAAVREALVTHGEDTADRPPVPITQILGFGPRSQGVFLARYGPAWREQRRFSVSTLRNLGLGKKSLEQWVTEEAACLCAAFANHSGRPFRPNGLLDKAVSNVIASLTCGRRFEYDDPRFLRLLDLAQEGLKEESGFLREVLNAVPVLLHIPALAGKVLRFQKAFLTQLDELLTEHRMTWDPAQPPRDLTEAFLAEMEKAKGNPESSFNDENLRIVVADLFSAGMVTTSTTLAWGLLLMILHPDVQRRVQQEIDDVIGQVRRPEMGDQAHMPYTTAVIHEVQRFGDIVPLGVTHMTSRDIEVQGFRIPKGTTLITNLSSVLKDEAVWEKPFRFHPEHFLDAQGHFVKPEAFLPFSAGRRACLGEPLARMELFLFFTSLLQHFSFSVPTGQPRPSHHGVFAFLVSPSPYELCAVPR

[27] = tested on: Human immunodeficiency virus 1; assay: Antiviral activity against wild type HIV-1 infected in human HeLa cells assessed as reduction in viral growth incubated for 48 hrs by bright-glo luciferase assay; type: functional, organism-based; conditions: Human immunodeficiency virus 1, HeLa
[28] = Cytotoxicity against human HeLa cells assessed as reduction in cell viability incubated for 48 hrs by cellTiter-glo assay; type: toxicity, cell-based
[29] = tested on: Human immunodeficiency virus 1; assay: Antiviral activity against HIV-1 harboring K103N/Y181C double mutant infected in human HeLa cells assessed as reduction in viral growth incubated for 48 hrs by bright-glo luciferase assay; type: functional, organism-based; conditions: Human immunodeficiency virus 1, HeLa

Cc1cc(C)c(Oc2cc(Nc3ccc(C#N)cc3)ncc2C(=O)NCc2cn(CC(=O)N3CCOCC3)nn2)c(C)c1
selectivity ratio [1]: 9280 | selectivity ratio [2]: 12 | EC50 [3]: 20 nM

O=C(OCc1cn(-c2ccc(Cl)cc2)nn1)c1cnccn1
selectivity ratio [4]: 1.7 | IC50 [5]: 1150 nM

CCc1c(C)nc2nnc(-c3ccccc3Cl)n2c1O
EC50 [6]: 550 nM | selectivity ratio [7]: 227 | CC50 [8]: 125000 nM | EC50 [9]: 90 nM

Cc1cc(C)n2nc(CC3=C(O)CC(CCc4ccc(C(C)(C)C#N)c(F)c4)(C4CCCC4)OC3=O)nc2n1 (stereo unspecified)
IC50 [10]: 3 nM | EC50 [11]: 15 nM

COc1ccccc1-n1cc(COC(=O)c2cnccn2)nn1
selectivity ratio [4]: 2.1 | IC50 [5]: 1080 nM

Cc1ccc(NC(=O)CSc2nnc(C)n2-c2ccccc2)c(Br)c1
EC50 [12]: 100 nM | EC50 [13]: 1300 nM

CCCn1c(CC2(CC)OCCc3c2[nH]c2c(CC)cccc32)n[nH]c1=S (stereo unspecified)
IC50 [10]: 26000 nM | inhibition [14]: 69%

CCCCn1c(CC2(CC)OCCc3c2[nH]c2c(CC)cccc32)n[nH]c1=S (stereo unspecified)
IC50 [10]: 25400 nM | inhibition [14]: 72.3%

COc1ccc(C(=O)Nc2nc3n(n2)C(c2ccccc2)C=C(C)N3)cc1 (stereo unspecified)
CC50 [15]: > 250000 nM

CCc1cc(CCC2(C3CCCC3)CC(O)=C(Cc3nc4nc(C)cc(C)n4n3)C(=O)O2)cc(CC)n1 (stereo unspecified)
IC50 [10]: 16 nM

NC(=O)c1nc(F)cnc1O
selectivity ratio [4]: 3.8 | IC50 [5]: 1380 nM

CCc1cccc2c3c([nH]c12)C(CC)(Cc1n[nH]c(=S)n1CC)OCC3 (stereo unspecified)
IC50 [10]: 21600 nM | inhibition [14]: 74.6%

CC(C)Nc1cccnc1N1CCN(C(=O)c2cc3cc(NS(C)(=O)=O)ccc3[nH]2)CC1 [DELAVIRDINE]
selectivity ratio [1]: 733 | EC50 [16]: 3000 nM | EC50 [17]: 2270 nM | EC50 [18]: 51 nM | EC50 [19]: 2460 nM | EC50 [20]: 840 nM | EC50 [3]: 38 nM

Cc1cc(C)c(Oc2cc(Nc3ccc(C#N)cc3)ncc2C(=O)NCc2cn(CC(=O)N3CCCC3)nn2)c(C)c1
selectivity ratio [1]: 2100 | selectivity ratio [2]: 41 | EC50 [3]: 20 nM

CCc1cccc2c3c([nH]c12)C(CC)(Cc1n[nH]c(=S)n1Cc1ccccc1)OCC3 (stereo unspecified)
inhibition [14]: 3.78%

CCc1cc(CC[C@@]2(C3CCCC3)CC(O)=C(Cc3nc4nc(C)cc(C)n4n3)C(=O)O2)cc(CC)n1
IC50 [10]: 12 nM

CCc1cccc2c3c([nH]c12)C(CC)(Cc1n[nH]c(=S)n1C)OCC3 (stereo unspecified)
EC50 [21]: 4290 nM | IC50 [10]: 14800 nM | inhibition [14]: 78.9%

Cc1ccnc2c1NC(=O)c1cccnc1N2C1CC1 [NEVIRAPINE]
CC50 [22]: > 15000 nM

O=C(CC(=O)c1nnc[nH]1)c1ccc(OCc2ccc(F)cc2)cc1
selectivity ratio [23]: > 128

C=CCn1c(CC2(CC)OCCc3c2[nH]c2c(CC)cccc32)n[nH]c1=S (stereo unspecified)
IC50 [10]: 40300 nM | inhibition [14]: 58.2%

COc1cc(-c2noc(-c3nnn(-c4ccccc4Cl)c3C)n2)cc(OC)c1OC
EC50 [24]: 1000 nM | EC50 [25]: 1000 nM

Cc1cc(C)c(Oc2cc(Nc3ccc(C#N)cc3)ncc2C(=O)NCc2cn(CCC#N)nn2)c(C)c1
selectivity ratio [1]: 2040 | selectivity ratio [2]: 17

O=C(OCc1cn(-c2ccccc2Cl)nn1)c1cnccn1
selectivity ratio [4]: 3.7 | IC50 [5]: 952 nM

COc1ccc(-n2cc(COC(=O)c3cnccn3)nn2)cc1
selectivity ratio [4]: 3.2 | IC50 [5]: 120 nM

Cc1cc(C)n2nc(CC3=C(O)CC(CCc4ccc(C(C)(C)O)c(F)c4)(C4CCCC4)OC3=O)nc2n1 (stereo unspecified)
IC50 [10]: 140 nM | IC50 [26]: > 6000 nM

CCc1cccc2c3c([nH]c12)C(CC)(Cc1n[nH]c(=S)n1C1CCCCC1)OCC3 (stereo unspecified)
inhibition [14]: 45.6%

CCC(C#N)(CC)c1ccc(CCC2(C3CCCC3)CC(O)=C(Cc3nc4nc(C)cc(C)n4n3)C(=O)O2)cc1F (stereo unspecified)
IC50 [10]: 5 nM | IC50 [26]: > 6000 nM

O=C(OCc1cn(-c2ccc([N+](=O)[O-])cc2)nn1)c1cnccn1
selectivity ratio [4]: 10.3 | IC50 [5]: 477 nM

CCc1cccc2c3c([nH]c12)C(CC)(Cc1n[nH]c(=S)n1-c1ccccc1)OCC3 (stereo unspecified)
inhibition [14]: 49.5%

NS(=O)(=O)c1ccc(NC(=O)CSc2nnc(Br)n2-c2ccc(C3CC3)c3ccccc23)c(Cl)c1
EC50 [27]: 0.14 nM | CC50 at 48 h [28]: ≥ 3000 nM | EC50 [29]: 0.23 nM

O=C(OCc1cn(-c2ccc(F)cc2)nn1)c1cnccn1
selectivity ratio [4]: 0.3 | IC50 [5]: 12200 nM

CCc1cc(CC[C@]2(C3CCCC3)CC(O)=C(Cc3nc4nc(C)cc(C)n4n3)C(=O)O2)cc(CC)n1 [FILIBUVIR]
IC50 [10]: 7 nM
